For one experiment, the system named is HepG2. Nature of the experiment: Anticancer activity against human cells HepG2 cells assessed as growth inhibition after 48 hrs by MTT assay. It counts as functional, cell-based. The settings on record: HepG2, 48 h. Summed up: (§1)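 Cells grown in MEM with 10% heat-inactivated FBS, penicillin, streptomycin and amphotericin-B at 37 °C, 5% CO2, and trypsinized with TPVG. Seeded at 1 × 10⁴ cells/well and allowed to adhere for 24 h, then exposed to a range of concentrations for 48 h. MTT (2 mg/mL in PBS) added for 3 h, formazan dissolved in isopropanol, A540 read. Growth inhibition calculated as (control − test)/control × 100.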

The subject of a further experiment is MCF7. Nature of the experiment: Anticancer activity against human cells MCF7 cells assessed as growth inhibition after 48 hrs by MTT assay. It counts as functional, cell-based. Conditions: MCF7, 48 h. The procedure, abridged: as §1

Structures are written as SMILES. Values after ≈ are worked out from the molar mass of the structure shown.

As to `CC1(C)CC(=O)C2=C(C1)NC1=C(C(=O)CC(C)(C)C1)C2c1cccc(C#N)c1`, the figures for the IC50 in the experiment with HepG2 and in the experiment with MCF7 were 1.4 µg/mL (≈ 3.74 µM) and 4.7 µg/mL (≈ 12.6 µM), respectively.

As to `COc1ccc(C2C3=C(CC(C)(C)CC3=O)NC3=C2C(=O)CC(C)(C)C3)cc1`, the half-maximal inhibitory concentration (IC50) in the experiment with HepG2 turned out to be 8.2 µg/mL (≈ 21.6 µM); in the experiment on MCF7 it was 9.6 µg/mL (≈ 25.3 µM).

Take `COc1ccc(C2C3=C(CC(C)(C)CC3=O)NC3=C2C(=O)CC(C)(C)C3)cc1Br`: the IC50 in the experiment with HepG2 was determined as 2.2 µg/mL (≈ 4.8 µM); in the experiment with MCF7, 5.3 µg/mL (≈ 11.6 µM).

As to `CCOc1cccc(C2C3=C(CC(C)(C)CC3=O)NC3=C2C(=O)CC(C)(C)C3)c1`, the results for the IC50 with HepG2 and with MCF7 were 4.8 µg/mL (≈ 12.2 µM) and 4.5 µg/mL (≈ 11.4 µM), respectively.

`CC1(C)CC(=O)C2=C(C1)NC1=C(C(=O)CC(C)(C)C1)C2c1cc(F)ccc1O`: the IC50 with HepG2 amounted to 8.6 µg/mL (≈ 22.4 µM); with MCF7 it was 6.2 µg/mL (≈ 16.2 µM).

In the case of `CC1(C)CC(=O)C2=C(C1)NC1=C(C(=O)CC(C)(C)C1)C2c1ccccc1O`, the figures for the IC50 in the experiment with HepG2 and in the experiment with MCF7 were 2.6 µg/mL (≈ 7.11 µM) and 5.9 µg/mL (≈ 16.1 µM), respectively.

Consider `COc1ccc(C2C3=C(CC(C)(C)CC3=O)NC3=C2C(=O)CC(C)(C)C3)c(OC)c1`, for which the IC50 in the experiment with HepG2 was 1.6 µg/mL (≈ 3.91 µM); in the experiment on MCF7, 5 µg/mL (≈ 12.2 µM).

Consider `COc1cccc2c1C(=O)c1c(O)c3c(c(O)c1C2=O)C[C@@](O)(C(=O)CO)C[C@@H]3O[C@H]1C[C@H](N)[C@H](O)[C@H](C)O1` [DOXORUBICIN], for which the IC50 with HepG2 worked out at 1.21 µg/mL (≈ 2.23 µM); in the experiment on MCF7, 1.09 µg/mL (≈ 2.01 µM).

Values taken from ChEMBL document CHEMBL3352785, “Study on one-pot four-component synthesis of 9-aryl-hexahydro-acridine-1,8-diones using SiO2-I as a new heterogeneous catalyst and their anticancer activity” (Bioorg Med Chem Lett, 2014).
